In experiment [1] the target is T1, Sialidase-3 (Homo sapiens, UniProt Q9UQ49).
T1 sequence (Q9UQ49 whole entry): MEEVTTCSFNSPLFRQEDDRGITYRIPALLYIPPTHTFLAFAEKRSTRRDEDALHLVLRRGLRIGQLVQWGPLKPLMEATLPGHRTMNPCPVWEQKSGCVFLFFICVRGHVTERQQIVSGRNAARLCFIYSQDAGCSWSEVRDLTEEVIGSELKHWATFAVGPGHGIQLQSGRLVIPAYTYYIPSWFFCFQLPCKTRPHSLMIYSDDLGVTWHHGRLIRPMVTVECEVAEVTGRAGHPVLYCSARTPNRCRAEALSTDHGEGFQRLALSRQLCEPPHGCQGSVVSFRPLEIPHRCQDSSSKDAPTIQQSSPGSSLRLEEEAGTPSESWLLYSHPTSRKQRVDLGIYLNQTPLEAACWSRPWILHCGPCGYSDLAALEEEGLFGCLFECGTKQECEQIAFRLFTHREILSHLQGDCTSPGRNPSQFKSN
Put plainly: Inhibition of human neuraminidase 3 expressed in Escherichia coli using 4MU-NANA as substrate after 30 mins by fluorescence assay. Put shortly: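 Enzyme made in E. coli as N-terminal MBP fusion. 0.1 M sodium acetate pH 4.5. 3-fold serial inhibitor dilutions from 1 mM final, 15 min preincubation with enzyme at 37 °C, then 4MU-NANA 50 μM final for 30 min at 37 °C. Glycinate pH 10.7 stop, fluorescence 365/445 nm. Quadruplicate points; IC50 by nonlinear regression.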

In another experiment the target is T2, Sialidase-4 (Homo sapiens, UniProt Q8WWR8).
T2 sequence (Q8WWR8 whole entry): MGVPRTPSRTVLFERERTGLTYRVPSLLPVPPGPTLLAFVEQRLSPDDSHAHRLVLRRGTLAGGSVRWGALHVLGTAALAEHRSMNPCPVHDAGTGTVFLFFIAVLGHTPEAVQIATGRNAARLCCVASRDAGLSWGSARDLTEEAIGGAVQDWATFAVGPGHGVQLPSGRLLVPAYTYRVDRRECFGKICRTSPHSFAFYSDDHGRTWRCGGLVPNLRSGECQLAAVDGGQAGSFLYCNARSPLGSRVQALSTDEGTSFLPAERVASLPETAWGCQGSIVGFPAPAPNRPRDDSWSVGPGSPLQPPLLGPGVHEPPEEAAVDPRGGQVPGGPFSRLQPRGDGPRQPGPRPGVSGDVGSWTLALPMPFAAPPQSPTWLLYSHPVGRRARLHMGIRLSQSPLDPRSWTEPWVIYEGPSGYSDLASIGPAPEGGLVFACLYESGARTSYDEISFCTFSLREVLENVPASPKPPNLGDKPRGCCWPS
The experiment is described as follows: Inhibition of human neuraminidase 4 using 4MU-NANA as substrate after 30 mins by fluorescence assay. Put shortly:
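GST-fusion enzyme, assayed in 0.1 M sodium acetate pH 4.5. Inhibitor diluted 3-fold serially from 1 mM final, incubated 15 min at 37 °C with enzyme, then 4MU-NANA (50 μM final) 30 min at 37 °C. Four replicates; IC50 from nonlinear regression.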

For the next experiment, the target named is Sialidase-1 (Homo sapiens, UniProt Q99519). The experiment is described as follows: Inhibition of human neuraminidase 1 using 4MU-NANA as substrate after 30 mins by fluorescence assay. In a few lines: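 NEU1 purified per earlier protocol as complex with β-galactosidase and cathepsin A. 0.1 M sodium acetate, pH 4.5. Inhibitor in 3-fold serial dilutions from 1 mM final, preincubated with enzyme 15 min at 37 °C. 4MU-NANA (50 μM final) added, 30 min at 37 °C. Four replicates; IC50 by nonlinear regression.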

The target in another experiment is Neuraminidase (Vibrio cholerae, UniProt Q5IB64). Put plainly: Inhibition of Vibrio cholerae neuraminidase.
Experiment [2] deals with T1, Sialidase-3. The experiment is described as follows: Inhibition of human neuraminidase 3 expressed in Escherichia coli using 4MU-NANA as substrate measured for every 30 seconds for 60 mins by fluorescence assay. In a few lines:
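Product formation at 37 °C read every 30 s for 60 min (ex 365/em 445 nm). Initial linear rates; Lineweaver–Burk slopes plotted against inhibitor concentration and fitted for Ki.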

The values that follow come from ChEMBL document CHEMBL2321726, “Identification of selective inhibitors for human neuraminidase isoenzymes using C4,C7-modified 2-deoxy-2,3-didehydro-N-acetylneuraminic acid (DANA) analogues” (J Med Chem, 2013).

On to `CC(=O)N[C@H]1[C@H]([C@H](O)[C@H](O)CO)OC(C(=O)O)=C[C@@H]1N=[N+]=[N-]`, for which the IC50 was 54 µM against Sialidase-3 [1], 1000 µM against Sialidase-4, 360 µM against Sialidase-1 and 540 µM against Neuraminidase.

In the case of `CC(=O)N[C@H]1[C@H]([C@H](O)[C@H](O)CO)OC(C(=O)O)=C[C@@H]1O` [NEU5AC2EN], the 50% inhibitory concentration (IC50) on Sialidase-3 [1] is 6.3 µM; on Neuraminidase, 170 µM. In addition, at Sialidase-3 [2], the inhibitory constant (Ki) was 2.2 µM.

Take `CC(=O)N[C@@H]1[C@@H](N=[N+]=[N-])C=C(C(=O)O)O[C@H]1CNc1ccccc1`: the concentration for half-maximal inhibition (IC50) on Sialidase-3 [1] was 440 µM; against Sialidase-4, 300 µM; on Sialidase-1, greater than 1000 µM; against Neuraminidase, greater than 1000 µM.

Take `CC(=O)N[C@@H]1[C@@H](N=[N+]=[N-])C=C(C(=O)O)O[C@H]1CNc1ccc(-c2ccccc2)cc1`: the half-inhibitory concentration (IC50) on Sialidase-3 [1] is 50 µM; against Sialidase-4 it was 210 µM; against Sialidase-1, greater than 1000 µM; on Neuraminidase it was greater than 1000 µM.

As to `CC(=O)N[C@H]1[C@H](CNc2ccccc2)OC(C(=O)O)=C[C@@H]1N`, the concentration for half-maximal inhibition (IC50) was 540 µM against Sialidase-3 [1], greater than 1000 µM on Sialidase-4, greater than 1000 µM at Sialidase-1 and greater than 1000 µM on Neuraminidase.

With `CC(=O)N[C@H]1[C@H](CNc2ccccc2)OC(C(=O)O)=C[C@@H]1O`, the IC50 against Sialidase-3 [1] is 370 µM; on Sialidase-4 it was greater than 1000 µM; on Sialidase-1, greater than 1000 µM; on Neuraminidase, greater than 1000 µM.

For the molecule `CC(=O)N[C@H]1[C@H](CNCc2ccccc2)OC(C(=O)O)=C[C@@H]1O`, the IC50 was greater than 1000 µM against Sialidase-3 [1], greater than 1000 µM against Sialidase-4, greater than 1000 µM at Sialidase-1 and 470 µM against Neuraminidase.

As to `CC(=O)N[C@@H]1[C@@H](N=[N+]=[N-])C=C(C(=O)O)O[C@H]1CNNc1ccccc1`, the IC50 is 20 µM against Sialidase-3 [1], greater than 1000 µM at Sialidase-4, greater than 1000 µM against Sialidase-1 and greater than 1000 µM on Neuraminidase. The Ki on Sialidase-3 [2] is 11 µM.

As to `CC(=O)N[C@H]1[C@H](CNNCc2ccc(-c3ccccc3)cc2)OC(C(=O)O)=C[C@@H]1O`, the IC50 was 70 µM on Sialidase-3 [1], 200 µM against Sialidase-4, greater than 1000 µM against Sialidase-1 and greater than 1000 µM against Neuraminidase.

In the case of `CC(=O)N[C@H]1[C@H]([C@H](O)[C@H](O)CO)OC(C(=O)O)=C[C@@H]1N`, the IC50 is 180 µM on Sialidase-3 [1], 720 µM at Sialidase-4, greater than 1000 µM on Sialidase-1 and greater than 1000 µM at Neuraminidase.

Take `CC(=O)N[C@@H]1[C@@H](N=[N+]=[N-])C=C(C(=O)O)O[C@H]1CN(Cc1ccccc1)OCc1ccccc1`: the concentration for half-maximal inhibition (IC50) against Sialidase-3 [1] was 24 µM; against Sialidase-4, 350 µM; on Sialidase-1 it was greater than 1000 µM; at Neuraminidase, greater than 1000 µM.

In the case of `CC(=O)N[C@@H]1[C@@H](N=[N+]=[N-])C=C(C(=O)O)O[C@H]1CNOCc1ccccc1`, the concentration for half-maximal inhibition (IC50) against Sialidase-3 [1] was 24 µM; on Sialidase-4 it was greater than 1000 µM; against Sialidase-1, greater than 1000 µM; at Neuraminidase, 550 µM. The molecule also yielded an inhibition constant (Ki) on Sialidase-3 [2] of 8 µM.
